Here are results for 1 compound from PMC5665024 (Chemical research in toxicology, 2017).

Where two headings read alike, the source gives them in different places. Where only a bound is given, the exact number is not on record here.

The target in assay [1] is human DNA polymerase β (pol β) (Homo sapiens, UniProt P06746). The experiment in a line: Steady-state primer extension assay, pol β. Type of assay: biochemical.
Another assay has as its system PANC1 cells. As to the kind of experiment: MTS assay of cell proliferation, PANC1. The format is cell-based, human. As to conditions: for IC50: Homo sapiens; for −log(IC50) (95% CI): tested compound alone. The method, boiled down:
(§1)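 Cells grown in DMEM with 10% FBS at 37 °C and 5% CO2. Plated at 5 × 10^3 per well, grown 24 h, then exposed 24 or 72 h to test compound alone or in pairs: 10 μM bleomycin-type or 250 μM alkylating agent added to the lignan, or 10 μM lignan added to either. DMSO 0.2% final; vehicle controls. MTS/PMS for 4 h; A492; cell-free background. Triplicate; IC50 fit, 95% CI.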
For orientation: Tetrazolium dyes change colour on reduction, which living cells bring about.

A further assay concerns A549 cells. As to the kind of experiment: MTS assay of cell proliferation, A549. As to conditions: A549, 24 h. Type of assay: cell-based, human. Summed up: as §1
The target in a further assay is T1, pol λ binding to DNA (Homo sapiens, UniProt Q9UGP5).
T1 sequence (Q9UGP5 1-575): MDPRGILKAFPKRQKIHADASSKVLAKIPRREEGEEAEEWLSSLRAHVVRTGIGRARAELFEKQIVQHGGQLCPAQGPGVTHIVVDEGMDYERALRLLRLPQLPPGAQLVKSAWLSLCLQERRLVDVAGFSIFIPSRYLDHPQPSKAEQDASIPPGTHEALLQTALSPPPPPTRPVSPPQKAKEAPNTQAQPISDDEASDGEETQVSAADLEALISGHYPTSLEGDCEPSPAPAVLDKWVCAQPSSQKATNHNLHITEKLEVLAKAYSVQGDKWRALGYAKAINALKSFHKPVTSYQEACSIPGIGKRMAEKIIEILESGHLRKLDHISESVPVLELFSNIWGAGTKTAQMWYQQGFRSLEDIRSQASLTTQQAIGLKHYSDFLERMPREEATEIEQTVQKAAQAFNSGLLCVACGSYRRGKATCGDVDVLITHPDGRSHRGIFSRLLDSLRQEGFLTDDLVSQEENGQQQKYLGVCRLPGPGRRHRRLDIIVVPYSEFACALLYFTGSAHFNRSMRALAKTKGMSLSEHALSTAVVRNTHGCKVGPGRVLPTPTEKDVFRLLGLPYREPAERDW
The experiment in a line: Polymerase–DNA interaction, electrophoretic mobility shift assay, pol λ. Conditions: for inhibition of DNA binding to polymerase (EMSA): honokiol up to 200 μM, polymerase in excess of DNA. On the technique in general: Mobility shift assays separate free from complexed probe on a gel.

A word on the IC50: it is the concentration at which inhibition is half-maximal. What is called Ki is the dissociation constant of the complex between target and ligand, obtained from inhibition or displacement. Regarding `C=CCc1ccc(O)c(-c2ccc(O)c(CC=C)c2)c1` [HNL, 2-(4-hydroxy-3-prop-2-enyl-phenyl)-4-prop-2-enyl-phenol], the IC50 was 0.6 µM in assay [1]; 20 µM with PANC1 cells (PANC-1, 24 h, read-out: −log(IC50) (95% CI), PANC1, 24 h, tested compound alone (converted)); 7.94 µM in the assay with PANC1 cells (PANC-1, 72 h, read-out: −log(IC50) (95% CI), PANC1, 72 h, tested compound alone (converted)); 25.1 µM in the assay with A549 cells (Homo sapiens, read-out: −log(IC50) (95% CI), A549, 24 h, tested compound alone (converted)). Also, the Ki was 4 µM in assay [1] (Ki, hyperbolic mixed-type inhibition fit (eq 3), vs dCTP, 95% confidence limits) and over 500 µM on pol λ binding to DNA. Further, the α in assay [1] (eq 3, factor on Km/Ki, 95% confidence limits) is listed as 0.55 (0.31, 0.79). In assay [1] (eq 3, residual catalysis with HNL bound, 95% confidence limits), the β was 0.20 (0.15, 0.25). Moreover, in assay [1] (steady-state kinetic analysis), the “inhibition mechanism versus dCTP” value is recorded as “mixed-type noncompetitive”. In addition, the “−log(IC50) (95% CI)” value was 4.6 (4.5, 4.8) in the assay on PANC1 cells (PANC1, 24 h); 4.8 (4.7, 4.9) with PANC1 cells (PANC1, 72 h); 4.6 (4.5, 4.8) in the assay with A549 cells (tested compound alone). The “inhibition of DNA binding to polymerase (EMSA)” value is “does not inhibit DNA binding” at pol λ binding to DNA (listed as Honokiol) and “did not inhibit the binding of the DNA to the polymerase” on pol λ binding to DNA (listed as honokiol).
